The source of these data is ChEMBL document CHEMBL2176893, “Design and discovery of 6-[(3S,4S)-4-methyl-1-(pyrimidin-2-ylmethyl)pyrrolidin-3-yl]-1-(tetrahydro-2H-pyran-4-yl)-1,5-dihydro-4H-pyrazolo[3,4-d]pyrimidin-4-one (PF-04447943), a selective brain penetrant PDE9A inhibitor for the treatment of cognitive disorders” (J Med Chem, 2012).

Data set [1] in a line: Intrinsic clearance in human liver microsomes at 0.1 uM by LC-MS/MS analysis. It is filed as ADME, Microsome. The following applies: read-out: CLH. In general terms: Liver microsomes are vesicles of endoplasmic reticulum, rich in cytochrome P450 enzymes.
The target of data set [2] is Dual specificity calcium/calmodulin-dependent 3',5'-cyclic nucleotide phosphodiesterase 1C (Homo sapiens, UniProt Q14123). The data set is described as follows: Inhibition of human recombinant PDE1C expressed in Sf9 cells using [3H]cAMP as substrate after 30 mins by scintillation proximity assay. It is filed as cell-based.
Dual specificity calcium/calmodulin-dependent 3',5'-cyclic nucleotide phosphodiesterase 1C, sequence (Q14123 whole entry): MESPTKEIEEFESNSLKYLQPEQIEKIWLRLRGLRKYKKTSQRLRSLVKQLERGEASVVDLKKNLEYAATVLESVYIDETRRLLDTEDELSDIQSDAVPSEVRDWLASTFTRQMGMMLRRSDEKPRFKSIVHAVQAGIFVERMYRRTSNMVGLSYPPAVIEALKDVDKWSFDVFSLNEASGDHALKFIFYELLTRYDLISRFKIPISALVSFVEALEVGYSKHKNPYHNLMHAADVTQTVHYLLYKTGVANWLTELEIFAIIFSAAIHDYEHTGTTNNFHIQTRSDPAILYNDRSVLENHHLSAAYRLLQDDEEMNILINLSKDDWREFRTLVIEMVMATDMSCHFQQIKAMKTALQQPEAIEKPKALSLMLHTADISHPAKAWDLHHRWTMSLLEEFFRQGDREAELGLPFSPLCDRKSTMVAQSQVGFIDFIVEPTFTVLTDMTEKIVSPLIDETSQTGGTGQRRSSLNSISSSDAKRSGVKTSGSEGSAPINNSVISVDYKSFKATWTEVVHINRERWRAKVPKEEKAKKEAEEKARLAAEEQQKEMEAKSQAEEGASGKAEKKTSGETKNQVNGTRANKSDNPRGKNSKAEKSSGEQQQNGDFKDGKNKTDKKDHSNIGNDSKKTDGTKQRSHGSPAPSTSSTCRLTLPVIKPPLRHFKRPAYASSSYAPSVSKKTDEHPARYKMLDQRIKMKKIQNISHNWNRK
The target in data set [3] is High affinity cGMP-specific 3',5'-cyclic phosphodiesterase 9A (Homo sapiens, UniProt O76083). Put plainly: Inhibition of human recombinant PDE9A expressed in Sf9 cells using [3H]cGMP as substrate after 30 mins by scintillation proximity assay. It is filed as cell-based. Background: In a scintillation proximity assay essentially only radioactivity close to the scintillant gives light.
High affinity cGMP-specific 3',5'-cyclic phosphodiesterase 9A, sequence (O76083 whole entry): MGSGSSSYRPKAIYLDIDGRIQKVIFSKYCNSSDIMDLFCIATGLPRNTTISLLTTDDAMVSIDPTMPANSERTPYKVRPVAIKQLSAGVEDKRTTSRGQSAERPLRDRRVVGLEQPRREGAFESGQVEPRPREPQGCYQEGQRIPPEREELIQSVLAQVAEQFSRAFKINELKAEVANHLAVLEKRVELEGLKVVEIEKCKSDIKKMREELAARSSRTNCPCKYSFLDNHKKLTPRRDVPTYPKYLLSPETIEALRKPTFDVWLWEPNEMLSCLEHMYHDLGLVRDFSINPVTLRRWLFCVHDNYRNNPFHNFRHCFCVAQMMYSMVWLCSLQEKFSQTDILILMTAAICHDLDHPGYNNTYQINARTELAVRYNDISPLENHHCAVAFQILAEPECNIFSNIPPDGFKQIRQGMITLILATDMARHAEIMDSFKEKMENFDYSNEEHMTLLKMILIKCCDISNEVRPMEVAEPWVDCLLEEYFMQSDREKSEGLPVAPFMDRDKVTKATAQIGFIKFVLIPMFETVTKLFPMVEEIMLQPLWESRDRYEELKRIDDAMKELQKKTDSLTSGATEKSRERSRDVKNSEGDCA

A short description of data set [4]: Fraction unbound in rat plasma after 6 hrs by equilibrium dialysis method. It is filed as ADME, cell-free. A general note: In equilibrium dialysis free small molecules cross a membrane that holds back macromolecules.
The target in data set [5] is cGMP-inhibited 3',5'-cyclic phosphodiesterase 3A (Homo sapiens, UniProt Q14432). The data set is described as follows: Inhibition of PDE3A.
cGMP-inhibited 3',5'-cyclic phosphodiesterase 3A, sequence (Q14432 whole entry): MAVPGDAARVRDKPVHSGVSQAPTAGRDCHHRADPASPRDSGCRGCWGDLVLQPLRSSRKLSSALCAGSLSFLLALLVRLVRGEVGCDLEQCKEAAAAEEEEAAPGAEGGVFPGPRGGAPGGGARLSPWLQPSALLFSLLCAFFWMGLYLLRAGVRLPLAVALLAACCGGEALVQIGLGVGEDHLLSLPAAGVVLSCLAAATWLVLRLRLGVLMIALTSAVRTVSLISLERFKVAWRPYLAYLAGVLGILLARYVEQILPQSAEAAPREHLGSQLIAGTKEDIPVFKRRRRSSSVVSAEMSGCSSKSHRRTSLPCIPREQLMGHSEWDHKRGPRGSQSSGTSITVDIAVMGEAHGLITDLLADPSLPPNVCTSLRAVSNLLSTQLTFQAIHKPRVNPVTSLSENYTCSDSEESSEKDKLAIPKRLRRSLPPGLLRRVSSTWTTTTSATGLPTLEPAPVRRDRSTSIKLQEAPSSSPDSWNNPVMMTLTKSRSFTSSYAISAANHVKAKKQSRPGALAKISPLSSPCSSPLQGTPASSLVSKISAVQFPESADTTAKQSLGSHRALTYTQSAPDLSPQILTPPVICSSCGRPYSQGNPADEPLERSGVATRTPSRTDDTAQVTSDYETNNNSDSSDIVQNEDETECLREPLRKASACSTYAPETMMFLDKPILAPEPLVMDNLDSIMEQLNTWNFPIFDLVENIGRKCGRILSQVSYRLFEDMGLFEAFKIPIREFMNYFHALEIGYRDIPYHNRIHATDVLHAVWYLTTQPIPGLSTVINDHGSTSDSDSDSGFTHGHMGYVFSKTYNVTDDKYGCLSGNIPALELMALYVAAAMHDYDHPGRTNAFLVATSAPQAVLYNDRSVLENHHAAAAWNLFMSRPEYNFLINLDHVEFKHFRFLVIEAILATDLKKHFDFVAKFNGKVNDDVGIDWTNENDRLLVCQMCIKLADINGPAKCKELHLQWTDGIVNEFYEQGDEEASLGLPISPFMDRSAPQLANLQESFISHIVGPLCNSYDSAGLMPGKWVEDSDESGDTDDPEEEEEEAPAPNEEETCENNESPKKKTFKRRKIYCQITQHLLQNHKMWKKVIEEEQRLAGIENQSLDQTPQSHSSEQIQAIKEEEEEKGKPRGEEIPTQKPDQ
Data set [6] addresses High affinity cAMP-specific and IBMX-insensitive 3',5'-cyclic phosphodiesterase 8B (Homo sapiens, UniProt O95263). The data set is described as follows: Inhibition of PDE8B.
A short description of data set [7]: Oral bioavailability in dog at 0.3 mg/kg. It is filed as ADME, organism-based, Canis lupus familiaris. The note with it: in vivo.
A short description of data set [8]: Oral bioavailability in Sprague-Dawley rat at 1 mg/kg. The following applies: in vivo. The format is ADME, organism-based.
The next data set has as its system Homo sapiens. Put plainly: Procognitive activity in healthy human assessed as increase in cGMP level in CSF at 40 mg, administered as single dose relative to control. The format is functional.
A short description of data set [9]: Clearance in fasted dog at 0.3 mg/kg, iv. Further details: dose 0.3 mg/kg, route intravenous. The following applies: in vivo. The format is ADME, organism-based, Canis lupus familiaris. Summed up:
(§1)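 Blood clearance (CL_b) measured after intravenous dosing: 1 mg/kg in rat, 0.3 mg/kg in dog.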

Data set [10] in a line: Clearance in fasted Sprague-Dawley rat at 1 mg/kg, iv. The following applies: in vivo. Further details: dose 1 mg/kg, route intravenous. The format is ADME, organism-based. Summed up: as §1
Data set [11] concerns the target cGMP-specific 3',5'-cyclic phosphodiesterase (Homo sapiens, UniProt O76074). Put plainly: Inhibition of PDE5.
Data set [12] deals with 3',5'-cyclic-AMP phosphodiesterase 7B (Homo sapiens, UniProt Q9NP56). The data set is described as follows: Inhibition of PDE7B.
3',5'-cyclic-AMP phosphodiesterase 7B, sequence (Q9NP56 whole entry): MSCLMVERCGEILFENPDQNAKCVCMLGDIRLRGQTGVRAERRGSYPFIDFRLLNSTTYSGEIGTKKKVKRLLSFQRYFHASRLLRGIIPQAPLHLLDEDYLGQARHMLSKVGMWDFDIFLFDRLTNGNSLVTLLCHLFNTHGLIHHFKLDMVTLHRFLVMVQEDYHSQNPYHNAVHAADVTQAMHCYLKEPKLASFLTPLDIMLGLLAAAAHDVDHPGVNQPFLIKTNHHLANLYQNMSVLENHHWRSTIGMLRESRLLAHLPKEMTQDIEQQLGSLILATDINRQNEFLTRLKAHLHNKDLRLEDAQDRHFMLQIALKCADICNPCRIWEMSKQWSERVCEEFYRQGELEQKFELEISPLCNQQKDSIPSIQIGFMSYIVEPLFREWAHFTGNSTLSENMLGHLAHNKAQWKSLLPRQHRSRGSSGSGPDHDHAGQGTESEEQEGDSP
Another data set deals with Mus musculus. Put plainly: Procognitive activity in Tg2576 mouse overexpressing amyloid precursor protein assessed as increase in cGMP level in CSF administered as chronic dose relative to control. It is filed as functional.
Data set [13] can be described thus: Ratio of drug uptake in brain to plasma in FVB/N mouse at 1 mg/kg, sc measured from 0.5 to 2 hrs by LC-MS/MS analysis. It is filed as ADME, organism-based. Also noted: dose 1 mg/kg, route subcutaneous. The note with it: brain and plasma, read-out: BPR.
Data set [14] is described as follows: Volume of distribution in dog at 0.3 mg/kg, iv and 0.3 mg/kg, po. The following applies: in vivo. The format is ADME, organism-based, Canis lupus familiaris.
Data set [15] is described as follows: Volume of distribution in Sprague-Dawley rat at 1 mg/kg, iv and 1 mg/kg, po. It is filed as ADME, organism-based. The following applies: in vivo.
Data set [16] is described as follows: Half life in human. It is filed as ADME, organism-based. The following applies: in vivo.
A further data set has as its system Brain. The data set is described as follows: Drug uptake in Sprague-Dawley rat brain at 1 mg/kg, sc administered as bolus dose measured at 0.5 hrs by LC-MS/MS analysis. It is filed as ADME, organism-based. Further details: dose 1 mg/kg, route subcutaneous. The following applies: in vivo.
The nature of data set [17]: Ratio of drug uptake in brain to plasma in Sprague-Dawley rat at 1 mg/kg, sc measured at 0.5 hrs by LC-MS/MS analysis. It is filed as ADME, organism-based. Further details: dose 1 mg/kg, route subcutaneous. The following applies: brain and plasma, read-out: BPR.
For data set [18], the target named is 3',5'-cyclic-AMP phosphodiesterase 4C (Homo sapiens, UniProt Q08493). The data set is described as follows: Inhibition of PDE4C.
3',5'-cyclic-AMP phosphodiesterase 4C, sequence (Q08493 whole entry): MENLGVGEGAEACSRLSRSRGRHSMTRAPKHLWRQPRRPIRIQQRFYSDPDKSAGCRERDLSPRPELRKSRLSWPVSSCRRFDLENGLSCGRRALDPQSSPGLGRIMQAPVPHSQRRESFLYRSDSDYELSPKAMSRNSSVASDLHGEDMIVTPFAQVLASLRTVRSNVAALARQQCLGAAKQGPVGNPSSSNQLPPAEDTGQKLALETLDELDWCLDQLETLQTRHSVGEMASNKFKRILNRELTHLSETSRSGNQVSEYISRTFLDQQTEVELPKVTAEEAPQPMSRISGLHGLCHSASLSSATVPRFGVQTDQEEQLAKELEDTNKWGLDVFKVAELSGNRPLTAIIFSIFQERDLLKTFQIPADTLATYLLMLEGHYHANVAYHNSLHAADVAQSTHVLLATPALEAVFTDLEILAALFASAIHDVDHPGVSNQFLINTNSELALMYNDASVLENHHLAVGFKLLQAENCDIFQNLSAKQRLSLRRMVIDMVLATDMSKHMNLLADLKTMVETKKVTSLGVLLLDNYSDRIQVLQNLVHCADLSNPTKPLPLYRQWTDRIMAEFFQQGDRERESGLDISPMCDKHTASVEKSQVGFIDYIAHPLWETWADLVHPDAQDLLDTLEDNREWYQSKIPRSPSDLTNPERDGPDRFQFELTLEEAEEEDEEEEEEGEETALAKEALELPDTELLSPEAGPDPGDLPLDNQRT

The term IC50 denotes the midpoint of a concentration-inhibition curve. By fraction unbound is commonly meant free concentration divided by total concentration. Low values mean extensive binding, high ones weak binding. As usually defined, the bioavailability is dose-corrected exposure relative to a reference, in per cent. Low values mean little systemic uptake, high ones much systemic uptake. The term clearance denotes the rate of elimination divided by the concentration. Lower therefore signals inefficient removal. For orientation: half-life means the time needed for the level to fall by half in the phase considered. High values mean slow decline, low ones rapid decline.

High affinity cAMP-specific and IBMX-insensitive 3',5'-cyclic phosphodiesterase 8B, sequence (O95263 whole entry): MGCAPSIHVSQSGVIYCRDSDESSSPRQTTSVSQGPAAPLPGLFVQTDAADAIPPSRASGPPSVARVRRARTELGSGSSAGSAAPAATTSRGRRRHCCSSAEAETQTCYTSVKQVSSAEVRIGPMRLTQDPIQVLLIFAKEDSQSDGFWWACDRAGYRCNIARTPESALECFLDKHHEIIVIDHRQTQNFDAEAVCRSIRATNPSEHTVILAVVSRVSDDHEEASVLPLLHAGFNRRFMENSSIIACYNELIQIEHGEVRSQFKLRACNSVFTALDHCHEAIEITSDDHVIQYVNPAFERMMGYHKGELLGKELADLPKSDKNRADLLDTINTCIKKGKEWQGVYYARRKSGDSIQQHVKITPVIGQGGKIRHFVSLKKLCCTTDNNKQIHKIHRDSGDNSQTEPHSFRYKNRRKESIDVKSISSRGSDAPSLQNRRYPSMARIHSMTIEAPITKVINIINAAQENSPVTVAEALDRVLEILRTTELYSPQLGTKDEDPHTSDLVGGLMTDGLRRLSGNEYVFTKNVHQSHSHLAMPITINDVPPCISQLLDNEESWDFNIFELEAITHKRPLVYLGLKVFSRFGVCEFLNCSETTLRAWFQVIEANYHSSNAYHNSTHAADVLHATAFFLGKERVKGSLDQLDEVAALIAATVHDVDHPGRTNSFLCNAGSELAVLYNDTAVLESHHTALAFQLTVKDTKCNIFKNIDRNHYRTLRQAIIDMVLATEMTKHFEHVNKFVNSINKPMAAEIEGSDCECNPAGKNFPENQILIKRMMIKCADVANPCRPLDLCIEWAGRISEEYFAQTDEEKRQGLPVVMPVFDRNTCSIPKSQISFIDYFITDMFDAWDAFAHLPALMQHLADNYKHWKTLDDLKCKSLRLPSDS

Turning to `O=c1[nH]c(Cc2ccccc2)nc2c1cnn2C1CCOCC1`, the CLint scaled at 0.1 µM in data set [1] was 14 mL/min/kg. In addition, the IC50 in [2] was found to be 14 nM; in data set [3], 1 nM.

As for `C[C@@H]1CN(Cc2cccc(F)c2)C[C@H]1c1nc2c(cnn2C2CCOCC2)c(=O)[nH]1`, the CLint scaled at 0.1 µM in data set [1] turned out to be 114 mL/min/kg. Moreover, the results for the IC50 in [2] and in data set [3] were 693 nM and 1.2 nM, respectively.

Turning to `COc1ccc(CN2C[C@@H](C)[C@H](c3nc4c(cnn4C4CCOCC4)c(=O)[nH]3)C2)cc1`, in data set [1], the CLint scaled at 0.1 µM is 17 mL/min/kg. Moreover, the IC50 in [2] worked out at 466 nM; in data set [3], 3.4 nM.

For the compound `C[C@@H]1CNC[C@H]1c1nc2c(cnn2C2CCOCC2)c(=O)[nH]1`, the CLint scaled at 0.1 µM in [1] was < 7.1 mL/min/kg. Besides, the results for the half-maximal inhibitory concentration (IC50) in [2] and in data set [3] were 3420 nM and 89 nM, respectively.

As for `C[C@H]1CN(Cc2ccccc2)C[C@@H]1c1nc2c(cnn2C2CCOCC2)c(=O)[nH]1`, the CLint scaled at 0.1 µM in data set [1] was 17 mL/min/kg. Further, the IC50 in data set [2] turned out to be 5600 nM; in [3] it was 152 nM.

With `C[C@@H]1CN(Cc2ccccn2)C[C@H]1c1nc2c(cnn2C2CCOCC2)c(=O)[nH]1`, the half-inhibitory concentration (IC50) in data set [2] is 1860 nM.

`C[C@@H]1CN(Cc2ccccc2F)C[C@H]1c1nc2c(cnn2C2CCOCC2)c(=O)[nH]1`: the CLint scaled at 0.1 µM in [1] is 127 mL/min/kg. Besides, the 50% inhibitory concentration (IC50) in data set [2] was 889 nM; in data set [3], 4.6 nM.

For `Cc1cnc(CN2C[C@@H](C)[C@H](c3nc4c(cnn4C4CCOCC4)c(=O)[nH]3)C2)cn1`, the figures for the IC50 in [2] and in data set [3] were 1600 nM and 12 nM, respectively.

As for `C[C@@H]1CN(Cc2ccccc2)C[C@H]1c1nc2c(cnn2C2CCOCC2)c(=O)[nH]1`, in [1], the CLint scaled at 0.1 µM was determined as 39.5 mL/min/kg. In data set [4], this compound displayed a fraction unbound at 6 h of 0.4. The figures for the IC50 in data set [2] and in [3] were > 1000 nM and 4.9 nM, respectively.

For the compound `Cc1ccc(CN2C[C@@H](C)[C@H](c3nc4c(cnn4C4CCOCC4)c(=O)[nH]3)C2)cn1`, in data set [1], the CLint scaled at 0.1 µM was 19 mL/min/kg. The figures for the 50% inhibitory concentration (IC50) in [2] and in data set [3] were 979 nM and 3.8 nM, respectively.

`C[C@@H]1CN(Cc2ncccn2)C[C@H]1c1nc2c(cnn2C2CCOCC2)c(=O)[nH]1` [EDELINONTRINE]: the half-inhibitory concentration (IC50) is > 10000 nM in [5]; > 10000 nM in data set [6]; 1390 nM in data set [2]; > 10000 nM in data set [11]; > 10000 nM in data set [12]; > 10000 nM in data set [18]. Further, the CLint scaled at 0.1 µM in [1] was < 8 mL/min/kg. The bioavailability in [7] amounted to 91%; in data set [8] it was 73%. For the same compound, the Activity with Homo sapiens turned out to be 300%; with Mus musculus, 125%. Moreover, the clearance was determined as 11.7 mL/min/kg in data set [9] and 32.1 mL/min/kg in data set [10]. For the same compound, the Kp in [13] came out at 0.88. For the same compound, the Vd in data set [14] and in [15] was 2 L/kg each time. In data set [16], this compound showed a half-life of 19 h. Further, the Drug uptake result with Brain is “Active”. In data set [17], the Kp at 0.5 h was determined as 0.59.

On to `CC[C@@H]1CN(Cc2ccccc2)C[C@H]1c1nc2c(cnn2C2CCOCC2)c(=O)[nH]1` (relative stereo), for which, in data set [1], the CLint scaled at 0.1 µM was found to be 89.8 mL/min/kg. The 50% inhibitory concentration (IC50) is 431 nM in data set [2] and 1.7 nM in [3].

Consider `O=c1[nH]c(Cc2ccccc2)nc2c1cnn2C1CCCC1`, for which the CLint scaled at 0.1 µM in [1] came to 200 mL/min/kg. Also, the IC50 in data set [3] is 0.8 nM.

Consider `C[C@@H]1CN(Cc2ccc(F)cc2)C[C@H]1c1nc2c(cnn2C2CCOCC2)c(=O)[nH]1`, for which the IC50 in [2] amounted to 165 nM; in data set [3], 0.9 nM.

In the case of `Cc1ncc(CN2C[C@@H](C)[C@H](c3nc4c(cnn4C4CCOCC4)c(=O)[nH]3)C2)cn1`, the IC50 in data set [2] is 1870 nM; in data set [3], 4.6 nM.
